In publication PMC11610768 (The AAPS journal, 2023):
Read-outs that look alike come from different tables or passages of the source.

Assays:
cyclin D1 in A2780 cells = assay: Concentration-dependent changes in cyclin D1 in A2780 cells; assay type: cell-based, human; conditions: 24 h exposure, 1-15 µM, ELISA
Summary of the method: (§1)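 Cells grown in RPMI 1640 with 10% FBS and 1% antibiotic-antimycotic, seeded overnight at 37°C, 5% CO2, then exposed to test compound (DMSO) at 0–15 µM for 24 h. SKOV3 only: 2–24 h time course at 2.5 and 10 µM, and washout after 24 h at 10 µM with recovery at 4, 8, 24 h. Cyclin D1 measured by sandwich ELISA (5 µg protein, duplicates, OD 450 nm) and by western blot (20 µg lysate, β-actin reprobe).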

cyclin D1 in SKOV3 cells = assay: Concentration- and time-dependent changes in cyclin D1 in SKOV3 cells; assay type: cell-based, human
Summary of the method: as §1

mortalin = assay: Western blot of total mortalin in ovarian cancer cells; assay type: cell-based, human
[1] = assay type: in vivo, mice
Summary of the method: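 Tumour-bearing nude mice (intraperitoneal SKOV3) received 60 mg/kg oral daily for 7 days in 30% Kolliphor HS 15. Saphenous blood was taken at 1, 4, 6, 8, 12 h after the first dose and at troughs 24–144 h, with 3 mice per point in rotating subgroups. Tissues were taken after the last dose. For HPLC-UV, plasma or tissue homogenate (3 mL/g phosphate buffer, pH 7.4) plus internal standard underwent acetonitrile precipitation, centrifugation and filtration. LLOQ 5 ng/mL; values given as mean ± SD.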

[2] = system: cyclin D1 in SKOV3 tumors; assay: Cyclin D1 in SKOV3 xenograft tumors; assay type: in vivo, mice; conditions: 60 mg/kg oral once daily, observed at 12 h
Summary of the method: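 Female athymic nude mice (Foxn1nu, 6–8 weeks) were given intraperitoneal SKOV3-luc cells, and tumours were confirmed after about 3 weeks. Dosing: 60 mg/kg oral, daily for 7 days, as a suspension in 30% Kolliphor HS 15 (6 mg/mL, 10 mL/kg); vehicle controls, n = 3. Tumours were taken after the last dose; archived 24-h single-dose tumours were also used. Lysate (5 µg protein) run in a total cyclin D1 sandwich ELISA in duplicate, read at OD 450 nm.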

ccK18 = ccK18 quantification in mouse plasma; assay type: in vivo, mice; conditions: single IV dose 10 mg/kg, 2–4 h after dosing; vehicle approx 700 U/L
[3] = single oral dose study, tumor-bearing mice; cited from earlier work
xenograft tumor models = conditions: 60 mg/kg QD; cited from earlier work
colorectal tumors = conditions: APCmin/+ mouse, cited from earlier work
[4] = animal models; cited from earlier work
[5] = 60 mg/kg oral once daily for seven days
[6] = 60 mg/kg oral once daily, at 1 h

CC1(C)CC(C)(C)c2cc(NC(=S)Nc3ccc([N+](=O)[O-])cc3)ccc2S1 [SHetA2]
maximum inhibition of cyclin D1 levels (cyclin D1 in A2780 cells): ~ 80% | cyclin D1 level restored, of baseline (cyclin D1 in SKOV3 cells; 24 h after drug removal, after 24 h exposure to 10 µM): over 80% | IC50 (cyclin D1 in SKOV3 cells; Homo sapiens, SK-OV-3, read-out: IC50 of cyclin D1 reduction): 4 to 5 µM | maximum inhibition of cyclin D1 levels (cyclin D1 in SKOV3 cells; SKOV3 cells, 24 h exposure, 1-15 µM, ELISA): ~ 70% | time at which cyclin D1 levels began to recover after drug removal (cyclin D1 in SKOV3 cells; after 24 h exposure to 10 µM, drug removed from culture medium): 4 h | cyclin D1 reduction / inhibition observed (cyclin D1 in SKOV3 cells; cancer cells (cell line not named at the place), dose-dependent): up to 70% | effect on total mortalin levels (mortalin): no effect | accumulation of the drug in plasma [1, 5]: No significant accumulation | mean trough concentrations in the plasma [1, 5]: 18.8 ± 6.6 ng/mL | peak tumor concentration [1, 6]: around 4,000 ng/ml | peak tumor concentration (equivalent) [1, 6]: ~ 10 µM | maximum reduction in cyclin D1 in tumor [2]: ~ 70% | peak plasma ccK18 level (ccK18): 913 U/L | elimination half-life [3]: 4.5 h | antitumor activity (xenograft tumor models): 40–60% | reduction of cyclin D1 in the tumors (colorectal tumors; 30 mg/kg QD): 50% | reduction of cyclin D1 in the tumors (colorectal tumors; 60 mg/kg QD): 90% | reduction of incidence of colorectal tumors (colorectal tumors; QD doses of 30 or 60 mg/kg): over 50% | adverse effects in genetic toxicology assays and toxicity tests [4]: no adverse effects observed
